Reference: publication PMC4359053 (Journal of medicinal chemistry, 2015)
Read-outs that look alike come from different tables or passages of the source.

Columns and labels:
[1] = system: BR+ and BR- cell lines; assay: internalization of fluorescence-labeled paclitaxel by CFM and flow cytometry; assay type: cell-based; conditions: Figure S1
Outline: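 After probe exposure, cells trypsinised if needed, washed twice in PBS and resuspended in PBS. Flow cytometry: 488 nm excitation, emission at 530 nm (30 nm bandpass, 515–545 nm), about 10,000 cells counted per experiment, FITC fluorescence distribution analysed. Confocal: two-photon laser-scanning microscope, 488 nm excitation, emission 527 ± 23 nm (505–550 nm bandpass), cells on uncoated coverslip slide.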

[2] = system: ID8 murine ovarian carcinoma cell line (BR+); assay: standard MTT cytotoxicity assay, continuous incubation; assay type: cell-based; conditions: read-out: Cytotoxicity IC50, ID8; incubation at 37 °C for 48 h
[3] = system: WI38 human lung fibroblast cell line (BR−); assay: as above; assay type: cell-based
[4] = system: MX-1 human breast carcinoma cell line (BR+); assay: as above; assay type: cell-based
[5] = system: BR+ cancer cell lines (MX-1, L1210FR, ID8); assay: MTT cytotoxicity, text summaries pooled over BR+ cancer cell lines; assay type: cell-based
Outline: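 Adherent cells seeded at 8,000–10,000/well and held 24 h at 37 °C before dosing; leukemia cells at 0.5–0.8 × 10^4/well suspended directly in test solutions. Final 0.5–5,000 nM from DMSO stocks, 37 °C, 5% CO2, 48 h or 72 h. Assay 2: 24 h exposure, PBS wash, GSH-OEt (6 equiv. to conjugate) added, further 48 h. MTT 0.5 mg/mL in PBS, 3 h, 37 °C.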

[6] = system: L1210FR murine lymphocytic leukemia cell line (BR+); assay: standard MTT cytotoxicity assay, continuous incubation; assay type: cell-based
[7] = system: L1210 murine lymphocytic leukemia cell line (BR−); assay: as above; assay type: cell-based; conditions: read-out: Cytotoxicity IC50, L1210; incubation at 37 °C for 48 h
[8] = system: L1210FR murine lymphocytic leukemia cell line (BR+); assay: MTT Assay 3: 24 h incubation, GSH-OEt addition without washing, further 48 h; assay type: cell-based; conditions: read-out: Cytotoxicity IC50, L1210FR, Assay 3, GSH-OEt (6 equiv.) added without wash, additional 48 h
Outline: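 L1210FR suspension cells in supplemented RPMI-1640 were exposed to test compound at 37 °C for 24 h; DMSO ≤1%. GSH-OEt (6 equiv.) in medium was then added directly, without washing, for a further 48 h (72 h total). Viability was read by MTT (0.5 mg/mL in PBS, 3 h, 37 °C), solubilized in 0.1 N HCl/isopropanol with 10% Triton X-100, at 570 nm. IC50 by four-parameter logistic fit; triplicate runs.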

[9] = system: L1210FR murine lymphocytic leukemia cell line (BR+); assay: MTT Assay 2: 24 h incubation, PBS wash, GSH-OEt addition, further 48 h; assay type: cell-based; conditions: read-out: Cytotoxicity IC50, L1210FR, Assay 2, GSH-OEt (6 equiv.), additional 48 h
Outline: (§1)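 Cells grown in supplemented RPMI-1640 (5% FBS, 5% NuSerum, 1% PenStrep) at 37 °C, 5% CO2, then seeded at 0.5–1.5 × 10^4 cells/well. Test compound (from DMSO stock; DMSO ≤1%) was added for 24 h at 37 °C. Medium was then removed, cells were washed with PBS, and GSH-OEt (6 equiv. to conjugate) in fresh medium was added for 48 h more (72 h total). MTT (0.5 mg/mL, 3 h), formazan dissolved in acidic isopropanol/Triton X-100, A570. IC50 from four-parameter logistic fit; triplicate.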

[10] = system: MX-1 human breast carcinoma cell line (BR+); assay: as above; assay type: cell-based; conditions: read-out: Cytotoxicity IC50, MX-1, Assay 2, GSH-OEt (6 equiv.), additional 48 h
Outline: as §1

[11] = system: WI38 (BR−) cells; assay: internalization by confocal fluorescence microscopy and flow cytometry; assay type: cell-based, human; conditions: 5 µM, 37 °C
[12] = system: L1210 (BR−) cells; assay: as above; assay type: cell-based, murine; conditions: 5 µM, 37 °C
[13] = system: BR+ cancer cell lines (L1210FR, MX-1, ID8); assay: internalization by confocal fluorescence microscopy and flow cytometry; assay type: cell-based; conditions: 5 µM, 37 °C
Outline: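 Adherent cells were seeded at 5 × 10^5 cells/mL overnight, then given medium containing 5 µM fluorescent probe. For leukemia cells, 1 mM DMSO stock was spiked into fresh suspensions to 5 µM final. Incubation ran 30 min–24 h at 37 °C; cells were then trypsinized as needed and washed twice in PBS. Flow cytometry used 488 nm excitation, 515–545 nm emission, ~10,000 cells. Confocal imaging used 488 nm excitation, 505–550 nm bandpass, 63× water objective.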

[14] = read-out: Cytotoxicity IC50, WI38, Assay 1, 37 °C, 72 h, no GSH-OEt
[15] = read-out: Cytotoxicity IC50, WI38, incubation at 37 °C for 48 h
[16] = read-out: Cytotoxicity IC50, MX-1, Assay 1, 37 °C, 72 h, no GSH-OEt
[17] = read-out: Cytotoxicity IC50, MX-1, incubation at 37 °C for 48 h
[18] = read-out: Cytotoxicity IC50, L1210FR, Assay 1, 37 °C, 72 h, no GSH-OEt
[19] = read-out: Cytotoxicity IC50, L1210FR, incubation at 37 °C for 48 h

Row | Compound | internalization across BR+ and BR- cell lines [1] | IC50 [2] | IC50 [3, 14] | IC50 [3, 15] | IC50 [4, 16] | IC50 [4, 17] | IC50 ([5]; read-out: Cytotoxicity IC50, MX-1 and L1210FR, free drug, range, 72 h incubation (Assay 1)) | IC50 [6, 18] | IC50 [6, 19] | IC50 [7] | IC50 [8] | IC50 [9] | potency times lower than free taxoid 3 against three BR+ cancer cell lines ([5]; 48 h incubation) | cancer cell selectivity (BR-specificity), BR+ cancer cells vs BR− WI38 cells ([5]; Assay 2) | IC50 ([5]; read-out: Cytotoxicity IC50, BR+ cancer cells (MX-1, L1210FR), Assay 2, range, 24 h, PBS wash, GSH-OEt, additional 48 h) | IC50 [10] | internalization into WI38 cells [11] | internalization into L1210 cells [12] | internalization into BR+ cancer cell lines [13]
1 | 7-(4-Fluoresceinyl)butanoylpaclitaxel [compound 6] | nonspecific internalization | – | – | – | – | – | – | – | – | – | – | – | – | – | – | – | – | – | –
2 | CC(=O)O[C@@]12CO[C@@H]1C[C@H](O)[C@@]1(C)C(=O)[C@H](OC(=O)C3CC3)C3=C(C)[C@@H](OC(=O)[C@H](O)[C@H](C=C(C)C)NC(=O)OC(C)(C)C)C[C@@](O)([C@@H](OC(=O)c4ccccc4)[C@H]21)C3(C)C [Taxoid 3, SB-T-1214, reference compound] | – | 0.17 ± 0.14 nM | 4.89 ± 2.24 nM | 5.23 ± 0.27 nM | 2.66 ± 0.16 nM | 4.13 ± 2.59 nM | 2.32 to 2.66 nM | 2.32 ± 1.41 nM | 4.18 ± 1.8 nM | 7.05 ± 1.38 nM | – | – | – | – | – | – | – | – | –
3 | Biotin-(SS-Linker)-SB-T-1214 [conjugate 4] | – | 4.32 ± 1.58 nM | 645 ± 97 nM | 670 ± 89 nM | 4.66 ± 0.87 nM | 15.4 ± 4.2 nM | – | 12.3 ± 2.8 nM | 13.4 ± 6.8 nM | 481 ± 34 nM | 2.92 ± 2.34 nM | 5.15 ± 2.85 nM | 3–30 times | two-orders of magnitude difference | 3.85 to 6.6 nM | 3.85 ± 0.14 nM | – | – | –
4 | Biotin-NH-PEG3-(CH2)2-NH-FITC [probe 5] | – | – | – | – | – | – | – | – | – | – | – | – | – | – | – | – | no appreciable internalization | no appreciable internalization | highly target-specific and efficient internalization
